Screening data: PubChem BioAssay, Sanford-Burnham Center for Chemical Genomics
bIAP act = increases bovine intestinal alkaline phosphatase activity. purified bovine IAP, CDP-star luminescence, 30 min; hits give high values; fold of DMSO-control signal, blank-subtracted. activation factor at 20 µM. 200,000 tested, 0.17% active;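 active means activation factor of 2 or more at 20 µM, a signal rise over negative controls twice the positive control's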
bIAP inh = intestinal alkaline phosphatase (bovine) inhibition; purified bovine IAP, CDP-star luminescence, 30 min; inhibition, % at 20 µM; 190,000 tested, under 10 active; AID 1019;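 active means over 50% inhibition of intestinal alkaline phosphatase at 20 µM in the single-dose screen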
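System: purified bovine intestinal alkaline phosphatase (IAP) enzyme; Input: IAP diluted 1/65,000,000 in the well; Measured by: CDP-star luminescence signal; Compound dosing: 20 µM single dose; Incubation: 30 min reaction at room temperature.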
hIAP inh = blocks human intestinal alkaline phosphatase; AID 2544; purified IAP, CDP-Star luminescence, 30 min; inhibition, % at 10 µM; P09923; 330,000 tested, 0.12% active;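 active means inhibition reaching a set limit with compound at 10 µM in the primary screen, cut at about 35% in these data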
Target sequence (P09923 whole entry, looked up): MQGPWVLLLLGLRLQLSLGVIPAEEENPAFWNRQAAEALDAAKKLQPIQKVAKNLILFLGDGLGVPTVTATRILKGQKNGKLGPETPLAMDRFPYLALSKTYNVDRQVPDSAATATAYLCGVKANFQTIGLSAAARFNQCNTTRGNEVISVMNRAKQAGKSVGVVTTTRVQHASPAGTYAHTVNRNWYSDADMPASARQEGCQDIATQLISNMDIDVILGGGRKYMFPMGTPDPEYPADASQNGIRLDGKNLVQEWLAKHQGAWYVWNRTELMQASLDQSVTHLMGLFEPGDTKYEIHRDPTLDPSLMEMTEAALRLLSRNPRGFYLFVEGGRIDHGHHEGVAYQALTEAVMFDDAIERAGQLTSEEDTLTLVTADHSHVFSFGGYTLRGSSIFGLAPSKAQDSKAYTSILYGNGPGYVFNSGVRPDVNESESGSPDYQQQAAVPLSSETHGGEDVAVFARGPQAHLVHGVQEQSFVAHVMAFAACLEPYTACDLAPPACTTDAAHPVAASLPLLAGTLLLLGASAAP
mIAP inh = mouse IAP inhibition; AID 2806; purified mouse IAP, CDP-Star luminescence, 30 min; inhibition, % at 10 µM; 330,000 tested, 0.2% active;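 active means inhibition of at least 40% at 10 µM in the primary screen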
mIAP activ = increases mouse intestinal alkaline phosphatase activity; muIAP, CDP-Star luminescence, 30 min; hits give high values; 1 = vehicle-only enzyme signal, 0 = enzyme-free wells; activation factor at 10 µM; 330,000 tested, 0.24% active; AID 2805;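 active means activation factor of at least 2 at 20 µM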
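Assay system: mouse IAP enzyme / Compound: DMSO-dissolved test compounds / Timing: 30 min, room temperature / Measured by: luminescence from enzymatic CDP-Star hydrolysis / Control set: DMSO-only wells, enzyme-free buffer wells as negative control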
hIAP act = human IAP activation; P09923; purified human IAP, CDP-Star luminescence, 30 min; hits give high values; 1 = vehicle-only enzyme, 0 = enzyme-free background; activation factor at 10 µM; 330,000 tested, 0.16% active;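 active means activation factor of the enzyme at least 2-fold when tested at 20 µM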
mIAP inh confirm = mouse IAP inhibition confirmation | 11,000 tested, 4.7% active | shares compounds with mIAP inh | inhibition, % at 10 µM | purified mouse IAP, CDP-Star luminescence, 30 min;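 active means inhibition of at least 40% at 10 µM in either of the two replicates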
A number is an active result; 0 = inactive; - = no result given. The list is not random: actives were taken first. Their share in the collection is about 0.77%.

SMILES | bIAP act | bIAP inh | hIAP inh | mIAP inh | mIAP activ | hIAP act | mIAP inh confirm
COc1ccc(OC)c(S(=O)(=O)Nc2ccc(O)c(Sc3ncn[nH]3)c2)c1 | 0 | 0 | 0 | 50 | 0 | 0 | 52
COc1ccc(NC(=O)c2cc(-c3cc(Cl)ccc3O)n[nH]2)c(OC)c1 | - | - | 0 | 0 | 0 | 0 | -
O=C(O)COc1ccc(/C=C/c2nc(-c3ccccc3O)n[nH]2)cc1 | - | - | 0 | 51.5 | 0 | 0 | 62.2
Cc1cccc(NS(=O)(=O)c2csc(C(N)=O)c2)c1C | - | - | 0 | 0 | 0 | 0 | -
O=C1NC(=Nc2ccccc2)S/C1=C\C=C\c1ccco1 | 0 | 0 | 0 | 72.9 | 0 | 0 | 72.4
O=c1c(-c2c(O)cc(O)c3c(=O)cc(-c4ccc(O)cc4)oc23)c(-c2ccc(O)cc2)oc2cc(O)cc(O)c12 | - | - | 0 | 59 | 0 | 0 | 65
COc1ccc2c(COC(=O)[C@H](C)NS(=O)(=O)c3ccccc3F)cc(=O)oc2c1 | - | - | 0 | 0 | 0 | 0 | -
Cc1c(Br)c(O)c(Br)c2sc(=O)oc12 | - | - | 0 | 59 | 0 | 0 | 65
Cc1cccc(N=C2NC(=O)/C(=C/C=C/c3ccco3)S2)c1 | 0 | 0 | - | - | - | - | -
C(=Nc1cccc2c(N=Cc3ccco3)cccc12)c1ccco1 | 0 | 0 | 0 | 48.0 | 0 | 0 | 40.8
C[C@H](CO)N1C[C@H](C)[C@@H](CN(C)S(=O)(=O)c2ccccc2)Oc2ccc(NC(=O)C3CCCCC3)cc2C1=O | - | - | 0 | 0 | 0 | 0 | -
CCCSc1ccc(C(=O)Nc2ccc(Cl)cc2)cn1 | 0 | 0 | 0 | 0 | 0 | 0 | -
O=C1OC2(c3ccccc31)c1cc(I)c(O)c(I)c1Oc1c2cc(I)c(O)c1I | - | - | 0 | 44 | 0 | 0 | 64
O=C(N/C=C/c1ccccc1)Nc1ccc(Cl)cc1 | 0 | 0 | 0 | 0 | 4 | 0 | 0
Cc1ccc(NC(=S)NC(NC(=O)c2ccccc2C)C(Cl)(Cl)Cl)c(C)c1 (centres undefined) | 0 | 0 | 0 | 0 | 3.1 | 0 | 0
Cc1nc2c3ccccc3nc(NNC(=O)CCC(=O)NC3CCCC3)n2n1 | 0 | 0 | 0 | 0 | 0 | 0 | -
O=C(CSc1nnc(-c2ccco2)c(-c2ccco2)n1)Nc1ccccc1 | 0 | 0 | 0 | 45 | 0 | 0 | 54
COc1cccc(NC(=O)Nc2ccc(C(C)(C)C)cc2)c1 | 0 | 0 | 0 | 0 | 4.35 | 0 | 0
O=C(Nn1cnc2ccccc2c1=O)c1c(F)cccc1F | - | - | 0 | 0 | 0 | 0 | -
O=C(N/N=C/c1cn(Cc2cccc(F)c2)c2ccccc12)c1cc(O)cc(O)c1 | - | - | 0 | 68 | 0 | 0 | 67
Cc1cc(-c2ccco2)n(-c2ccccc2)n1 | 0 | 0 | 0 | 0 | 0 | 0 | -
C[C@H](CO)N1C[C@H](C)[C@@H](CN(C)S(=O)(=O)c2cccs2)Oc2ccc(NC(=O)NC3CCCCC3)cc2C1=O | - | - | 0 | 0 | 3.64 | 0 | 0
Cn1cccc1/C=C1\SC(=S)N(Nc2ccccc2)C1=O | - | - | 0 | 40 | 0 | 0 | 50
O=C(Nc1ccccc1)NC1CC2CCC(C1)N2Cc1nnnn1Cc1ccc2c(c1)OCO2 (centres undefined) | 0 | 0 | 0 | 0 | 2.49 | 0 | 0
Cc1cc(C)cc(NC(=O)C2CCN(S(=O)(=O)c3ccc4c(c3)NC(=O)C(C)S4)CC2)c1 (centres undefined) | - | - | 0 | 0 | 2.45 | 0 | 0
SMILES | bIAP act | bIAP inh | hIAP inh | mIAP inh | mIAP activ | hIAP act | mIAP inh confirm
Cc1cccc(NC(=S)NNC(=S)NCc2ccccc2)c1 | 0 | 0 | 0 | 0 | 0 | 0 | -
CC(C)(C)OC(=O)C[C@@H]1C/C=C\C[C@H](CC(=O)N(CCO)Cc2ccccc2)C(=O)N[C@H](Cc2ccccc2)COC1=O | - | - | 0 | 0 | 0 | 0 | -
COc1cccc(C(CC(=O)Nc2cccc3ccccc23)NC(=O)c2ccccc2)c1 (centres undefined) | 0 | 0 | 0 | 0 | 2.1 | 0 | 0
CCOC(=O)c1nn(-c2ccc(Cl)cc2)c(C)cc1=O | - | - | 0 | 0 | 0 | 0 | -
O=C(Nc1ccncc1)Nc1ccc(F)c(Cl)c1 | 0 | 0 | 0 | 0 | 0 | 0 | -
Cc1ccc(-c2csc(N)n2)s1 | 0 | 0 | 0 | 68.4 | 0 | 0 | 78.0
COc1ccc(CCN2CCCn3c2nc2c3c(=O)n(C)c(=O)n2C)cc1OC | - | - | 0 | 0 | 0 | 0 | -
c1coc(CNc2nc(-c3cccs3)cs2)c1 | 0 | 0 | 0 | 45 | 0 | 0 | 49
COn1c(-c2ccc(Cl)cc2)nc2ccc(Cl)cc21 | 0 | 0 | 0 | 0 | 0 | 0 | -
CCOc1ccc(NS(=O)(=O)c2ccc(NS(=O)(=O)c3ccc(SC)cc3)cc2)cc1 | 0 | 0 | 0 | 0 | 0 | 0 | -
Cc1ccc(NC(=O)NCC2CCN(Cc3cccc(Cl)c3)CC2)c(Cl)c1 | 0 | 0 | 0 | 0 | 3.46 | 0 | 0
CN(C)C1=NC(=O)/C(=C/c2ccc(-c3ccc(S(N)(=O)=O)cc3)o2)S1 | - | - | 0 | 49.9 | 0 | 0 | 49.7
COc1cccc(NC(=O)NC(C)C2CC3CCC2C3)c1 (centres undefined) | 0 | 0 | 0 | 0 | 2.67 | 0 | 0
Cc1cc(-c2ccccc2)n(-c2ccccc2)n1 | - | - | 0 | 72 | 0 | 0 | 85
O=c1[nH]c(/C=C/c2ccc(Cl)cc2Cl)c([N+](=O)[O-])c(=O)[nH]1 | - | - | 0 | 0 | 0 | 0 | -
Cc1ccc(-c2cc(C(=O)N/N=C/c3cccnc3)n[nH]2)o1 | 0 | 0 | 0 | 0 | 0 | 0 | -
CN1CCS/C1=C/C=C1\SC(=S)N(CC(=O)O)C1=O | 0 | - | 0 | 0 | 0 | 0 | -
Cc1ccc(C)c(CN2CCC(CNC(=O)Nc3ccc(F)c(Cl)c3)CC2)c1 | - | - | 0 | 0 | 3.4 | 0 | 0
O=C(NC1CCCN(Cc2ccc(Cl)cc2)C1)c1c(F)ccc(F)c1F (centres undefined) | - | - | 0 | 0 | 0 | 0 | -
C[C@@H]1O[C@@H](O[C@H]2[C@H](O)[C@@H](O)[C@H](Oc3c(-c4ccc(O)c(O)c4)oc4cc(O)cc(O)c4c3=O)O[C@@H]2CO)[C@H](O)[C@H](O)[C@H]1O | - | - | 0 | 57.7 | 0 | 0 | 48.0
COc1cc(/C=C/C(=O)O)ccc1O | - | - | 0 | 0 | 0 | 0 | -
CCCCOc1[nH]c2nc(-c3ccco3)n(Cc3ccco3)c(=N)c2c1C#N | 0 | 0 | 0 | 63 | 0 | 0 | 68
